Where “and” joins values, the source holds several entries; their conditions need not be identical. Equal entries are not always repeated. Non-standard residues stand in square brackets, D forms with d. Residues, ends and D or L forms follow the SMILES beside them. No end group written: not given here. *: point of attachment. X1 = C/C=C(/C)C(=O)O[C@H]1C(C)=C2[C@H]([C@@H]1OC(=O)CCCCCCC)[C@@](C)(OC(C)=O)C[C@H](OC(=O)CCCCCCCCCCCN*)[C@@]1(O)[C@H]2OC(=O)[C@@]1(C)O; A12ADT = thapsigargin analog A12ADT
How the values were obtained:
[1] = Body weight loss in treated LNCaP xenograft-bearing mice; format: in vivo, mouse
[2] = system: LNCaP human prostate cancer xenografts; experiment: LNCaP xenograft efficacy study, comparison to docetaxel; format: in vivo, mouse; conditions: prodrug 10 nmoles IV days 0, 1, 2; docetaxel 12 mg/kg/dose IV days 0, 3, 6
Method in brief: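 Six-week-old male nude mice (n = 10/group) received subcutaneous rear-flank injections of LNCaP cells at 2.0 × 10⁶ per 100 µL of 60% Matrigel in HBSS. Prodrug was given IV at 6.8 mg/kg/dose (10 nmoles) on days 0, 1, 2. Docetaxel was given IV at 12 mg/kg/dose […] on days 0, 3, 6 for one cycle. Tumor volume (0.5236 × L × W × H) was measured weekly by calipers, and body weight was tracked.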

[3] = cited from earlier work
[4] = Plasma pharmacokinetics of prodrugs and active drug after IV dosing; format: in vivo, mouse
Method in brief: (§1)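 Mice were dosed IV and bled by cardiac puncture under anesthesia to give heparinized plasma; naive-mouse plasma served as control, and tissues and tumors were harvested. Samples were deproteinated in acetonitrile with 0.1% FA, with L12ADT at 1 µM as internal standard. Calibration standards ran 100pM–100 µM. Samples were analysed by reversed-phase LCMS (positive-mode MRM). Terminal t1/2 came from the terminal slope of log-linear concentration–time plots.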

[5] = Tumor pharmacokinetics of prodrug activation in MCF-7 xenografts; format: in vivo, mouse
Method in brief: as §1

[6] = Hydrolysis of prodrugs in mouse plasma ex vivo; format: in vitro ADME; conditions: 100 µM prodrug, 37°C, 24 hrs
Method in brief: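 Plasma was taken by intra-cardiac puncture from fully anesthetized mice. Prodrugs were added at 100 µM final and incubated at 37°C for 24 hrs with shaking. Active drug (A-, S-, E-12ADT) was measured by LCMS at 0 and 24hrs.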

FAP = target: T1, FAP (Homo sapiens, UniProt Q12884); experiment: FAP-mediated hydrolysis of prodrugs ex vivo; format: biochemical
T1 sequence (Q12884 26-760 limits assumed): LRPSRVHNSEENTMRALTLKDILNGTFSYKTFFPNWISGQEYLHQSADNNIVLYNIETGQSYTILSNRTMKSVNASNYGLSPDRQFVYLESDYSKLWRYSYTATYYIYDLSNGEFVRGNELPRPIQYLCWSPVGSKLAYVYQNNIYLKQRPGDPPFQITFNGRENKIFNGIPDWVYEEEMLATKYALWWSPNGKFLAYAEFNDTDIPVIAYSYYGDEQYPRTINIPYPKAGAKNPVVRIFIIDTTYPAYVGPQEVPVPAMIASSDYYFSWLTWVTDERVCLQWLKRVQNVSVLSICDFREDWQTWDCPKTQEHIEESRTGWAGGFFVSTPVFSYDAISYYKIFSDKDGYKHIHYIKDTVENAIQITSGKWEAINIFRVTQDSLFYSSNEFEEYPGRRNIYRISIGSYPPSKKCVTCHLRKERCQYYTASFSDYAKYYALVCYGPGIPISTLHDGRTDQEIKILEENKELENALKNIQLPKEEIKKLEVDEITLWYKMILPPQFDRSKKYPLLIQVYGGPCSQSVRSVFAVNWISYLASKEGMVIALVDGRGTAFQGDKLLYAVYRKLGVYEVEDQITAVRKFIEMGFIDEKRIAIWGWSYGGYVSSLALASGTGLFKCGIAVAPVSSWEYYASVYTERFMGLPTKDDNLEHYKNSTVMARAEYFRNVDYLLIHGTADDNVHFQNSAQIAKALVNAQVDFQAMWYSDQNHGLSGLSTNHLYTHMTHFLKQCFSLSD
Method in brief: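 Recombinant FAP was expressed in Schneider's S2 cells and purified from the culture supernatant. Prodrugs at […] were held in FAP buffer (100mM NaCl, 100mM Tris, pH 7.8) with 10% DMSO, with or without 200nM FAP, at 37°C for 24hrs with shaking. Active drug (A-, S-, E-12ADT) was measured by LCMS at 0, 4 and 24hrs.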

Compound: CC(=O)O[C@@]12CO[C@@H]1C[C@H](O)[C@@]1(C)C(=O)[C@H](O)C3=C(C)[C@@H](OC(=O)[C@H](O)[C@@H](NC(=O)OC(C)(C)C)c4ccccc4)C[C@@](O)([C@@H](OC(=O)c4ccccc4)[C@H]21)C3(C)C [docetaxel]
- recovery of body weight ([1]; over the course of the experiment): did not recover
- total body weight lost following therapy ([1]; prodrug IV days 0, 1, 2, docetaxel IV days 0, 3, 6): ~ 30% and 30%
- anti-tumor effect against LNCaP xenografts [2]: comparable anti-tumor effect

Compound: C/C=C(/C)C(=O)O[C@H]1C(C)=C2[C@H]([C@@H]1OC(=O)CCCCCCC)[C@@](C)(OC(C)=O)C[C@H](OC(=O)CCC)[C@@]1(O)[C@H]2OC(=O)[C@@]1(C)O [TG, Thapsigargin]
- therapeutic benefit at the maximally-tolerated dose (MTD) [3]: no therapeutic benefit

Compound: C/C=C(/C)C(=O)O[C@H]1C(C)=C2[C@H]([C@@H]1OC(=O)CCCCCCC)[C@@](C)(OC(C)=O)C[C@H](OC(=O)CCCCCCCCCCCNC(=O)[C@H](CO)NC(=O)[C@H]1CCCN1C(=O)CNC(=O)[C@@H](NC(=O)[C@H](CCC(=O)O)NC(=O)CNC(=O)[C@H](CCCNC(=N)N)NC(=O)[C@@H](N)CCC(=O)O)[C@@H](C)O)[C@@]1(O)[C@H]2OC(=O)[C@@]1(C)O [ERGETGp-S12ADT] (H-ERGETG[dP]S-X1; N-terminus assumed)
- 12ADT levels in mouse plasma as part of total administered dose ([4]; in vivo after IV dosing): < 0.01%
- Cmax ([4]; mouse, plasma, iv): 35 to 40 µM
- Tmax ([4]; mouse, plasma, iv): ≤ 1 h
- half-life ([4]; mouse, plasma, iv, half-life (t1/2) in mouse plasma, full-length prodrug, single IV dose): 4 to 5 h
- clearance from circulation ([4]; single IV dose): almost entirely cleared from circulation by 24 hrs
- active species detectable in tumors [5]: only 12ADT is detectable
- total active drug concentration in tumor, fold lower than from ERGETGP-S12ADT [5]: ~ 7 fold
- active drug generation in mouse plasma ex vivo [6]: no active drug generated

Compound: ASGPAGP-A12ADT: FAP-activated prodrug: peptide ASGPAGP coupled to thapsigargin analog A12ADT
- active drug (S- or A12ADT) released in the presence of FAP (FAP; 200nM FAP, FAP buffer pH 7.8, 37°C, up to 24hrs, LCMS): 2 µM
- stability in the absence of FAP (FAP; FAP buffer without FAP, data not shown): completely stable
